Screening results (PubChem)
Sampled rows, rich in hits. Any-hit rate of the full collection: about 1.8%.
Tb MetRS inh: blocks T. brucei methionyl-tRNA synthetase activity | purified T. brucei MetRS, ATP depletion, Kinase-Glo luminescence | inhibition, % at 11.9 µM | 360,000 compounds, 0.4% hits | AID 624268;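 active = inhibition above a per-plate cutoff of the control wells' mean inhibition plus 3 SD, cut at about 5.5% in these data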;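 note: 0% = DMSO wells median and 100% = median of wells with control inhibitor compound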
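technique = Kinase-Glo luminescence, ATP depletion format | system = purified MetRS (methionyl-tRNA synthetase) enzyme from Trypanosoma brucei | timing = 15 min preincubation, 2 h reaction, all 25 °C | evaluation = percent inhibition versus plate control medians | dosing = single dose, 11.9 µM final nominal, 0.9% final DMSO | also added = substrates ATP, L-methionine and bulk Escherichia coli tRNA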
Rin1-Abl PPI inh: inhibitors of human Rin1-Abl protein interaction. TR-FRET Rin1/Abl binding, biochemical. 360,000 compounds, 0.4% hits. inhibition, % at 7.35 µM; in the data active = inhibition above about 5%, passing the limit was not always enough
Target sequence (P00519 whole entry, looked up): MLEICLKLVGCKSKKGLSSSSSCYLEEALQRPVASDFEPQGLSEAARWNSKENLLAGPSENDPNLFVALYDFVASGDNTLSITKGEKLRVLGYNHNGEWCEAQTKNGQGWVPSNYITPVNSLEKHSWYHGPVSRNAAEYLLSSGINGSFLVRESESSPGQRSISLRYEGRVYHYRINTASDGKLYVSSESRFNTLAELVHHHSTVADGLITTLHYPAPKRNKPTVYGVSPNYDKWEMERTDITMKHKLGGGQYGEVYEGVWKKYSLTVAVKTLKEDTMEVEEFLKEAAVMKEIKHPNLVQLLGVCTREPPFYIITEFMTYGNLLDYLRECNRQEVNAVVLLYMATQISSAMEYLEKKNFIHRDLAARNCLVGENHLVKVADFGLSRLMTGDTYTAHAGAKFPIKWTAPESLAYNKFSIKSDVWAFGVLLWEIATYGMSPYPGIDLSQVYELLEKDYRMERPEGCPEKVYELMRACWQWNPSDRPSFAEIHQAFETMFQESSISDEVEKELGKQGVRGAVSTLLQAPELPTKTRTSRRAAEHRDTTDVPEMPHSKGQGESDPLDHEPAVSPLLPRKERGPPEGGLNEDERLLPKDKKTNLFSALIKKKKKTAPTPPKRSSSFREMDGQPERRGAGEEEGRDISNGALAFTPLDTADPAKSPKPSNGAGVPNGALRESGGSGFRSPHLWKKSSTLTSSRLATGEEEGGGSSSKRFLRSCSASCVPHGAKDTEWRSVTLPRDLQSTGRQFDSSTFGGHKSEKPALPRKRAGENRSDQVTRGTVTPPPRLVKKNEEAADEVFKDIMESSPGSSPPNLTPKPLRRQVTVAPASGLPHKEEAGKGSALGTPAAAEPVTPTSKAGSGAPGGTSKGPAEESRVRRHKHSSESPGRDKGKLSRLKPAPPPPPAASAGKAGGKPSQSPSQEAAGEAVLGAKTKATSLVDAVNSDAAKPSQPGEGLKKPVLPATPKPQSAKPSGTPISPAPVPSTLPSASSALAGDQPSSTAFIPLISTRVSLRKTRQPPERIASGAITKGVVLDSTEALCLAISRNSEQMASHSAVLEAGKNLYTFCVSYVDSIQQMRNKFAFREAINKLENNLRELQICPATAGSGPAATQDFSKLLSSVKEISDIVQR
Target sequence (Q13671 whole entry, looked up): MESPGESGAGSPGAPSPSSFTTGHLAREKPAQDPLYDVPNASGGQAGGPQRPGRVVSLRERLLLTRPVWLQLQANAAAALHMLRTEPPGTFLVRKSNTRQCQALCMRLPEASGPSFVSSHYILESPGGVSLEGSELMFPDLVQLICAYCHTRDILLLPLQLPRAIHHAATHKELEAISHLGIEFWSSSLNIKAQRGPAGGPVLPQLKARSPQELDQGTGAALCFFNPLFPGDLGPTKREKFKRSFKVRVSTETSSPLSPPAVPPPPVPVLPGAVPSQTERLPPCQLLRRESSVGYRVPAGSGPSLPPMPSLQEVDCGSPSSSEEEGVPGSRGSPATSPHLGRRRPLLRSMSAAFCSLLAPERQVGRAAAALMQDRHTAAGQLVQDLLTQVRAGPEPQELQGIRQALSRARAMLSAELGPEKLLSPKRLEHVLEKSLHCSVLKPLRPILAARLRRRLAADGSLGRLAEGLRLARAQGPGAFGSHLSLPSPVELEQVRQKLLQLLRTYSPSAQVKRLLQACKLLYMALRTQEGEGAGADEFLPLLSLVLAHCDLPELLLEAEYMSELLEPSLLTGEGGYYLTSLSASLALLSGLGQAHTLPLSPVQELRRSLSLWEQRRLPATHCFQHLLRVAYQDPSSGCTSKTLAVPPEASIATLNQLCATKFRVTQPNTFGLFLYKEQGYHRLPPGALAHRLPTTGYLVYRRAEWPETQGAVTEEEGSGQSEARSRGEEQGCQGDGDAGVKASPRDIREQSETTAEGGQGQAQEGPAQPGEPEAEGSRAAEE
Rev-erbA mod: modulates human Rev-erb alpha binding to DNA; Rev-erbα–FITC-DNA binding, fluorescence polarization, 90 min; 370,000 compounds, 0.79% hits; activity, % at 10 µM; P20393;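 active = activity above about 14%, limit read from the data; passing the limit was not always enough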;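 note: 0% = DMSO wells with 35 nM protein and 100% = DMSO wells with 750 nM protein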
PG9 Ab binder: small molecules binding HIV-1 gp120 antibody PG9; 360,000 compounds, 0.43% hits; TR-FRET gp120-PG9 antibody binding; inhibition, % at 6.7 µM; in the data active = inhibition above about 8.5%
TbMetRS confirm: confirmation of Trypanosoma brucei MetRS inhibitors; 1,400 compounds, 93% hits; AID 624412; inhibition, % at 11.9 µM; shares compounds with Tb MetRS inh; T. brucei MetRS enzyme, luminescence (ATP depletion); in the data active = inhibition above about 7%
Jurkat tox: counter-screen for T. brucei MetRS inhibitors: Jurkat cell cytotoxicity. shares compounds with Tb MetRS inh. Jurkat cells viability, ATP luminescence. inhibition, % at 8.3 µM. 1,400 compounds, 12% hits. AID 624413; in the data active = inhibition above about 15%;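 note: 0% = vehicle and 100% = reference inhibitor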
TbMetRS FP orth: inhibits T. brucei methionyl tRNA synthetase in orthogonal FP test; purified T. brucei MetRS, fluorescence polarization; shares compounds with Tb MetRS inh; inhibition, % at 11.9 µM; 1,400 compounds, 44% hits; in the data active = inhibition above about 17%;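 note: 0% = vehicle wells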
Numbers without * were called inactive.

O=C(NCCCCc1ccccc1)Nc1ccc(F)cc1 was read as Tb MetRS inh 15*, Rin1-Abl PPI inh 2, Rev-erbA mod -2, PG9 Ab binder 1, TbMetRS confirm 32*, Jurkat tox -1 and TbMetRS FP orth 21*.
`CCOC(=O)Cc1csc(NC(=O)c2ccc(S(=O)(=O)N(CCOC)CCOC)cc2)n1` gave Tb MetRS inh -2, Rin1-Abl PPI inh 4, Rev-erbA mod -2 and PG9 Ab binder -1.
Screening Cc1ccc2c(c1)C1CS(=O)(=O)N(CC(C)C)CN1C2 (configuration not stated) returned Rev-erbA mod 2.
For COc1ccc(CN2CCN(Cc3c[nH]c4ccccc34)CC2CCO)c(F)c1 (configuration not stated) the results were Tb MetRS inh 22*, Rin1-Abl PPI inh -2, Rev-erbA mod -7, PG9 Ab binder 0, TbMetRS confirm 42*, Jurkat tox 3 and TbMetRS FP orth 14.
Screening COc1ccc(C(=O)NCCc2ccccn2)cc1S(=O)(=O)Nc1ccc(Br)cc1 returned Tb MetRS inh 0, Rin1-Abl PPI inh 4, Rev-erbA mod 4 and PG9 Ab binder 2.
Screening N=c1ccn2c(n1)O[C@@H]1[C@@H](O)[C@H](CO)O[C@@H]12 returned Rev-erbA mod -6.
COc1ccccc1NC(=O)c1sc2ncn(CC(=O)N3CCC(C)CC3)c(=O)c2c1C was read as Tb MetRS inh 0, Rin1-Abl PPI inh -2, Rev-erbA mod 16 and PG9 Ab binder 1.
Screening COCCCN1CC(=O)N2C(c3cccc(OC)c3)c3[nH]c4ccccc4c3C[C@H]2C1=O (some centres not stated) returned Tb MetRS inh 12*, Rin1-Abl PPI inh 3, Rev-erbA mod -1, PG9 Ab binder -1, TbMetRS confirm 24*, Jurkat tox 4 and TbMetRS FP orth 6.
`Cc1ccc2nc(C3CCCN(C(=S)Nc4ccccc4C)C3)[nH]c2c1` (configuration not stated) gave Tb MetRS inh 6.8*, Rin1-Abl PPI inh -3, Rev-erbA mod 2, PG9 Ab binder 0, TbMetRS confirm 46*, Jurkat tox 3 and TbMetRS FP orth 22*.
Cc1n[nH]c(=S)c2nn(-c3cccc(Cl)c3)c(C)c12 was read as Rev-erbA mod 2 and PG9 Ab binder 6.
For COc1ccc(C2/C(=C(/O)c3ccccc3)C(=O)C(=O)N2CCCN2CCOCC2)cc1 (configuration not stated) the results were Tb MetRS inh -1, Rin1-Abl PPI inh -2, Rev-erbA mod -9 and PG9 Ab binder -1.
Screening O=C(Cc1ccccc1)N1CCC(Oc2cccnc2)CC1 returned Rev-erbA mod -2.
Screening C=C(C)CSc1nc2sc(C)c(C)c2c(=O)n1C returned Rev-erbA mod 2.
For Cc1ccc(C(=O)N/C(=C\c2cccnc2)c2nc3ccccc3[nH]2)cc1 the results were Tb MetRS inh 15*, Rin1-Abl PPI inh -2, Rev-erbA mod -3, PG9 Ab binder -2, TbMetRS confirm 35*, Jurkat tox -4 and TbMetRS FP orth 11.
COc1ccc2c(c1)c(/C=N/Nc1nc3ccccc3[nH]1)c(C)n2C was read as Tb MetRS inh 7.1*, Rin1-Abl PPI inh -1, Rev-erbA mod -7, PG9 Ab binder -5, TbMetRS confirm 19*, Jurkat tox 16* and TbMetRS FP orth 18*.
COc1ccc(N(CC(=O)Nc2ccc(Cl)cc2)S(=O)(=O)c2c(C)n[nH]c2C)cc1 was read as Tb MetRS inh 8.7*, Rin1-Abl PPI inh -3, Rev-erbA mod -1, PG9 Ab binder -1, TbMetRS confirm 18*, Jurkat tox 4 and TbMetRS FP orth 10.
For CCOC(=O)C1=CCN(S(=O)(=O)c2ccc(F)cc2)C1c1ccc(Cl)cc1 (configuration not stated) the results were Rev-erbA mod 2 and PG9 Ab binder 2.
Screening O=C(CSc1nc2ccc(Cl)cc2[nH]1)c1c[nH]c2ccccc12 returned Tb MetRS inh 15*, Rin1-Abl PPI inh -1, Rev-erbA mod 1, PG9 Ab binder -2, TbMetRS confirm 20*, Jurkat tox -1 and TbMetRS FP orth 25*.
Screening CN1CCN(C(=O)c2ccc(COc3ccc(Cl)cc3Cl)cc2)CC1 returned Tb MetRS inh 9.9*, Rin1-Abl PPI inh 0, Rev-erbA mod -2, PG9 Ab binder 0, TbMetRS confirm 19*, Jurkat tox 8 and TbMetRS FP orth 2.
CC1CCCN(CCCOc2ccc(Br)cc2Cl)C1 (configuration not stated) was read as Tb MetRS inh 17*, Rin1-Abl PPI inh 0, Rev-erbA mod 5, PG9 Ab binder 0, TbMetRS confirm 30*, Jurkat tox 23* and TbMetRS FP orth 11.
Cc1cnc(CNC(=O)C2CCC(=O)N(Cc3ccc(Cl)cc3)C2)[nH]1 (configuration not stated) was read as Tb MetRS inh 32*, Rin1-Abl PPI inh 0, Rev-erbA mod 1, PG9 Ab binder -3, TbMetRS confirm 69*, Jurkat tox -1 and TbMetRS FP orth 36*.
CCOc1ccccc1N(CC(=O)NC1CCCCC1)C(=O)CCC(=O)Nc1nccs1 was read as Tb MetRS inh 1, Rin1-Abl PPI inh 1, Rev-erbA mod 2 and PG9 Ab binder -1.
`CCC1CCCN1Cn1cnc2c([nH]c3ccc(Cl)cc32)c1=O` (configuration not stated) gave Tb MetRS inh 5.8*, Rin1-Abl PPI inh -1, Rev-erbA mod -1, PG9 Ab binder -1, TbMetRS confirm 18*, Jurkat tox 4 and TbMetRS FP orth -2.
`CCNC(=S)N(Cc1cc2cc(C)ccc2[nH]c1=O)C1CCCC1` gave Tb MetRS inh 11*, Rin1-Abl PPI inh 0, Rev-erbA mod -5, PG9 Ab binder -1, TbMetRS confirm 22*, Jurkat tox -5 and TbMetRS FP orth 11.
Screening Oc1ccc2ccccc2c1N=Nc1ccccn1 returned Tb MetRS inh -2, Rin1-Abl PPI inh -8, Rev-erbA mod 5 and PG9 Ab binder -6.
Screening CC(C)CC1C(=O)N(Cc2cn(CC3CCCCC3)nn2)CCS(=O)(=O)N1Cc1ccc(-c2ccncc2)cc1 (configuration not stated) returned Tb MetRS inh -1, Rin1-Abl PPI inh -2, Rev-erbA mod -2 and PG9 Ab binder 0.
For CC(C)(C)n1ncc2c(=O)n(Cc3ccccc3Br)cnc21 the results were Tb MetRS inh 0, Rin1-Abl PPI inh 2, Rev-erbA mod -2 and PG9 Ab binder 0.
CS(=O)(=O)N1CCN(c2ccccc2NC(=O)Nc2cccc(Cl)c2)CC1 was read as Tb MetRS inh 8.4*, Rin1-Abl PPI inh 1, Rev-erbA mod 8, PG9 Ab binder -2, TbMetRS confirm 24*, Jurkat tox -4 and TbMetRS FP orth 74*.
O=C(Nc1ccc(Cl)cc1)Nc1ccccc1CC[N+](=O)[O-] was read as Tb MetRS inh 37*, Rin1-Abl PPI inh 6, Rev-erbA mod -4, PG9 Ab binder -2, TbMetRS confirm 66*, Jurkat tox 4 and TbMetRS FP orth 30*.
`Clc1cccc(N/N=C(\Cc2nc3ccccc3[nH]2)c2ccccc2)c1` gave Tb MetRS inh 59*, Rin1-Abl PPI inh -2, Rev-erbA mod 6, PG9 Ab binder -1, TbMetRS confirm 90*, Jurkat tox 3 and TbMetRS FP orth 98*.
